According to ChEMBL document CHEMBL1240472, “Hypervalent iodine(III) mediated synthesis of novel unsymmetrical 2,5-disubstituted 1,3,4-oxadiazoles as antibacterial and antifungal agents” (2010):
In brackets after ≈: the same amount, converted by molar mass.

Assays:
Staphylococcus aureus [1] = test: Antimicrobial activity against Staphylococcus aureus MTCC 96 after by agar well diffusion method
Staphylococcus aureus [2] = test: Antimicrobial activity against Staphylococcus aureus MTCC 96 […]; assay type: functional
Aspergillus flavus = test: Antimicrobial activity against Aspergillus flavus assessed as inhibition of mycelial growth by poisoned food method; assay type: functional
Escherichia coli [3] = test: Antimicrobial activity against Escherichia coli MTCC 1652 by […]; assay type: functional
Bacillus subtilis [4] = test: Antimicrobial activity against Bacillus subtilis MTCC 121 […]; assay type: functional
Aspergillus niger = test: Antimicrobial activity against Aspergillus niger assessed as inhibition of mycelial growth by poisoned food method; assay type: functional
Bacillus subtilis [5] = test: Antimicrobial activity against Bacillus subtilis MTCC 121 by agar well diffusion method
Pseudomonas aeruginosa [6] = test: Antimicrobial activity against Pseudomonas aeruginosa MTCC 741 after 24 hrs by […]; assay type: functional
Procedure, shortened: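 Agar well diffusion assay (8 mm wells). Inhibition zone diameter read in mm, with the well diameter included in the value. Results are means of three replicates.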

Escherichia coli [7] = test: Antimicrobial activity against Escherichia coli MTCC 1652 by microdilution assay; assay type: functional; conditions: in the assay text read “macrodilution” for “microdilution”
Procedure, shortened: (§1)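 MIC determined in µg/ml by the macrodilution method, only for compounds active in the primary diffusion screen. Results are means of three replicates.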

Pseudomonas aeruginosa [8] = test: Antimicrobial activity against Pseudomonas aeruginosa MTCC 741 by microdilution assay; assay type: functional; conditions: in the assay text read “macrodilution” for “microdilution”
Procedure, shortened: as §1

Row | Compound | inhibition zone (IZ) (Staphylococcus aureus [1]) [mm] | MIC (Staphylococcus aureus [2]) [µg/mL] | inhibition (INH) (Aspergillus flavus) [%] | inhibition zone (IZ) (Escherichia coli [3]) [mm] | MIC (Bacillus subtilis [4]) [µg/mL] | inhibition (INH) (Aspergillus niger) [%] | inhibition zone (IZ) (Bacillus subtilis [5]) [mm] | inhibition zone (IZ) (Pseudomonas aeruginosa [6]) [mm] | MIC (Escherichia coli [7]) [µg/mL] | MIC (Pseudomonas aeruginosa [8]) [µg/mL]
1 | c1ccc(-c2nnc(-c3cn(-c4ccccc4)nc3-c3ccccc3)o2)cc1 | 20.3 | 64 (≈ 176 µM) | 61.1 | 14.3 | 128 (≈ 351 µM) | 44.4 | 18.6 | 13.6 | > 128 | > 128
2 | Clc1ccc(-c2nn(-c3ccccc3)cc2-c2nnc(-c3ccccc3)o2)cc1 | 21.6 | 32 (≈ 80.2 µM) | 44.4 | 15.6 | 64 (≈ 160 µM) | 55.5 | 19.6 | 13.6 | > 128 | > 128
3 | Fc1ccc(-c2nn(-c3ccccc3)cc2-c2nnc(-c3ccccc3)o2)cc1 | 18.6 | 128 (≈ 335 µM) | 50 | 14.3 | 32 (≈ 83.7 µM) | 66.6 | 20.6 | 14.3 | > 128 | > 128
4 | Brc1ccc(-c2nn(-c3ccccc3)cc2-c2nnc(-c3ccccc3)o2)cc1 | 20 | 64 (≈ 144 µM) | 55.5 | 16.6 | 128 (≈ 289 µM) | 61.1 | 18.3 | 14.6 | 128 (≈ 289 µM) | > 128
5 | Cc1ccc(-c2nn(-c3ccccc3)cc2-c2nnc(-c3ccccc3)o2)cc1 | 18.3 | 128 (≈ 338 µM) | 61.1 | 15.6 | 16 (≈ 42.3 µM) | 66.6 | 21.6 | 13.6 | > 128 | > 128
6 | COc1ccc(-c2nn(-c3ccccc3)cc2-c2nnc(-c3ccccc3)o2)cc1 | 22.6 | 16 (≈ 40.6 µM) | 66.6 | 16.3 | 32 (≈ 81.1 µM) | 44.4 | 20.3 | 14 | 128 (≈ 325 µM) | > 128
7 | O=[N+]([O-])c1ccc(-c2nn(-c3ccccc3)cc2-c2nnc(-c3ccccc3)o2)cc1 | 23.3 | 8 (≈ 19.5 µM) | 61.1 | 15.6 | 16 (≈ 39.1 µM) | 50 | 21.6 | 14.3 | > 128 | > 128
8 | O=[N+]([O-])c1ccc(-n2cc(-c3nnc(-c4ccccc4)o3)c(-c3ccccc3)n2)cc1 | 20.6 | 64 (≈ 156 µM) | 66.6 | 18.6 | 8 (≈ 19.5 µM) | 66.6 | 24.3 | 15.3 | 128 (≈ 313 µM) | > 128
9 | COc1ccc(-c2nn(-c3ccc([N+](=O)[O-])cc3)cc2-c2nnc(-c3ccccc3)o2)cc1 | 24.3 | 8 (≈ 18.2 µM) | 50 | 20.6 | 8 (≈ 18.2 µM) | 55.5 | 23.6 | 18.6 | 64 (≈ 146 µM) | 64 (≈ 146 µM)
10 | O=[N+]([O-])c1ccc(-n2cc(-c3nnc(-c4ccccc4)o3)c(-c3ccc(F)cc3)n2)cc1 | 21.3 | 32 (≈ 74.9 µM) | 55.5 | 20 | 8 (≈ 18.7 µM) | 44.4 | 24.3 | 16.6 | 64 (≈ 150 µM) | 128 (≈ 299 µM)
11 | O=[N+]([O-])c1ccc(-c2nn(-c3ccc([N+](=O)[O-])cc3)cc2-c2nnc(-c3ccccc3)o2)cc1 | 22.6 | 16 (≈ 35.2 µM) | 44.4 | 18.3 | 8 (≈ 17.6 µM) | 55.5 | 23.6 | 14.6 | 128 (≈ 282 µM) | > 128
12 | O=C(O)c1cn(C2CC2)c2cc(N3CCNCC3)c(F)cc2c1=O [CIPROFLOXACIN] | 26 | 5 (≈ 15.1 µM) | – | – | 5 (≈ 15.1 µM) | – | 24 | 22 | 5 (≈ 15.1 µM) | 5 (≈ 15.1 µM)
13 | OC(Cn1cncn1)(Cn1cncn1)c1ccc(F)cc1F [FLUCONAZOLE] | – | – | 77.7 | – | – | 81.1 | – | – | – | –
